Source: ChEMBL document CHEMBL1151849, “Antioxidant hydroquinones substituted by beta-1,6-linked oligosaccharides in wheat germ” (J Nat Prod, 2009)
Active and inactive are the calls of the source. The calls are words filed in the database; no cut-off is given here.

How the values were obtained:
[1] = Antioxidant activity assessed as trolox equivalents of ABTS radical scavenging activity by TEAC assay; assay type: functional
Outline: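 ABTS radical cation generated from 7 mM ABTS plus 2.5 mM K2S2O8 in water, kept dark at room temperature 16-18 h, then diluted in aqueous 50% EtOH to A734 0.70 ± 0.02. 10.0, 20.0 or 30.0 µL of 1.00 mM aqueous compound added to 2.00 mL radical solution. A734 decrease recorded from 15 s to 5 min. Calibration curves compared with Trolox, expressed as mM Trolox equivalent to 1 mM compound.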

[2] = system: Radical scavenging activity; assay: Antioxidant activity assessed as ABTS radical cation scavenging activity by TEAC assay
Nucleic Acid = assay: Protection against H2O2-induced DNA damaging activity of pBR322 assessed as induction of single stranded breaks by gel electrophoresis; conditions: Escherichia coli
Outline: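 pBR322 plasmid (100 ng) incubated 1 h at 37 °C in 100 mM sodium phosphate pH 7.4 with 0.3% H2O2 and 30, 100, 300 ng or 1 µg compound. Reaction volume was 12 µL. Analysed on a 0.7% agarose gel run 1.5 h at 80 V, stained with 0.5 µg/mL ethidium bromide for 15 min, then imaged under UV.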

SMILES	Activity [1]	Activity [2]	Activity (Nucleic Acid)
COc1cc(O[C@@H]2O[C@H](CO[C@@H]3O[C@H](CO[C@@H]4O[C@H](CO[C@@H]5O[C@H](CO)[C@@H](O)[C@H](O)[C@H]5O)[C@@H](O)[C@H](O)[C@H]4O)[C@@H](O)[C@H](O)[C@H]3O)[C@@H](O)[C@H](O)[C@H]2O)ccc1O	0.88	Active	
COc1cc(O)ccc1O[C@@H]1O[C@H](CO[C@@H]2O[C@H](CO[C@@H]3O[C@H](CO)[C@@H](O)[C@H](O)[C@H]3O)[C@@H](O)[C@H](O)[C@H]2O)[C@@H](O)[C@H](O)[C@H]1O	1.76		
OC[C@H]1O[C@@H](OC[C@H]2O[C@@H](OC[C@H]3O[C@@H](Oc4ccc(O)cc4)[C@H](O)[C@@H](O)[C@@H]3O)[C@H](O)[C@@H](O)[C@@H]2O)[C@H](O)[C@@H](O)[C@@H]1O	1.12		
COc1cc(O[C@@H]2O[C@H](CO[C@@H]3O[C@H](CO[C@@H]4O[C@H](CO)[C@@H](O)[C@H](O)[C@H]4O)[C@@H](O)[C@H](O)[C@H]3O)[C@@H](O)[C@H](O)[C@H]2O)ccc1O	0.97	Active	Dose-dependent effect
COc1cc(O[C@@H]2O[C@H](CO[C@@H]3O[C@H](CO[C@@H]4O[C@H](CO)[C@@H](O)[C@H](O)[C@H]4O)[C@@H](O)[C@H](O)[C@H]3O)[C@@H](O)[C@H](O)[C@H]2O)cc(OC)c1O	0.8	Active	
COc1cc(O[C@@H]2O[C@H](CO[C@@H]3O[C@H](CO)[C@@H](O)[C@H](O)[C@H]3O)[C@@H](O)[C@H](O)[C@H]2O)ccc1O	0.94	Active	
COc1cc(O[C@@H]2O[C@H](CO[C@@H]3O[C@H](CO)[C@@H](O)[C@H](O)[C@H]3O)[C@@H](O)[C@H](O)[C@H]2O)cc(OC)c1O	0.85	Active	
